DAX1 inh-1 = DAX1 (NR0B1) inhibition, primary screen | HEK293T StAR-luciferase reporter, SF-1/DAX-1 repression relief | inhibition, % at 6.8 µM | 370,000 compounds, 1.1% hits;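 active means inhibition above the mean over all tested compounds plus 3 SD, cut at about 3.6% in these data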;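 further: higher inhibition means more luminescence from relief of DAX-1 repression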
NR2E3 ag-1 = human photoreceptor-specific nuclear receptor agonism. Q9Y5X4. CHO-S Gal4-NCOR/VP16-NR2E3 two-hybrid, luciferase. inhibition of corepressor binding, % at 3.98 µM. 360,000 compounds, 0.35% hits;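 active means inhibition above the mean of all tested compounds plus 3 SD, cut at about 70% in these data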;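 further: higher means lower luciferase signal from less NR2E3 corepressor binding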
NR2E3 ag-2 = NR2E3 (human) agonism; inhibition of corepressor binding, % at 4.78 µM; 320,000 compounds, 0.12% hits; Q9Y5X4; GST-NR2E3/biotin-RetCOR TR-FRET, 1536-well;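 active means percent inhibition above the cutoff of mean plus 3 SD of all tested compounds, set per screening campaign, cut at about 20% in these data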
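System: GST-tagged NR2E3 plus biotinylated RetCOR corepressor; Buffer or medium: pH 7.5 Tris-based buffer; Probe or stimulus: RetCOR corepressor, biotinylated, 7 nM; Doses: compound at 4.8 µM, single dose; Schedule: 5 h incubation at 4 °C; Technique: time-resolved FRET; Evaluation: percent inhibition of TR-FRET ratio; Replication: one well per compound, singlicate testing.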
SMARCA2 act = activators of SMARCA2 function; MG213 cells, MMTV-luciferase reporter, dexamethasone, overnight; activation, % at 9.1 µM; 370,000 compounds, 1% hits; AID 652017; in the data active means activation above about 7.8%
DAX1 inh-2 = NR0B1 (DAX1) inhibition; HEK293 Gal4-DAX1 luciferase reporter, luminescence; inhibition, % at 6.75 µM; 340,000 compounds, 0.99% hits; AID 504766;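 active means inhibition above the mean over all tested compounds plus 3 SD, cut at about 4.2% in these data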;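 further: inhibition shows as a rise in luminescence from relieved DAX1 repression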
Target sequence (P51843 207-470 limits assumed): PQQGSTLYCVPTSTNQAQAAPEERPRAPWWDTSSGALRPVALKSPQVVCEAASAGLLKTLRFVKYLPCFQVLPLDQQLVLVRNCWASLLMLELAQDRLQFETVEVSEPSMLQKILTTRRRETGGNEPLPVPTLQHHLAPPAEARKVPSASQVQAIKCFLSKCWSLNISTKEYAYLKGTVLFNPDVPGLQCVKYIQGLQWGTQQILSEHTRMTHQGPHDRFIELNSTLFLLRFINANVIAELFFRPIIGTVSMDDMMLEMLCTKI
GASC-1 inh = inhibitors of human GASC-1 (JMJD2C) demethylase; GST-JMJD2C(1-420) H3K9me3 demethylation, DELFIA europium; 330,000 compounds, 0.069% hits; Q9H3R0; inhibition, % at 2.35 µM;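 active means more than half of a compound's replicate wells show inhibition beyond 50%, single wells judged on their own value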;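 further: signal counts dimethyl H3K9 product captured on neutravidin plate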
SMARCA2 act conf = confirmation of SMARCA2 (BRM) function activators. MG213 cells, MMTV-luciferase with dexamethasone, luminescence, overnight; MG213 cells expressing E1A, Rb sequestered; DMSO wells 0%, reference activator 100%. AID 652260. activation, % at 9.1 µM. 3,500 compounds, 30% hits. shares compounds with SMARCA2 act;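 active means activation above its plate's cutoff, the mean activation of tested wells plus 3 SD, cut at about 7.9% in these data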
VP16 Luc act = activates GAL4-VP16 luciferase, flagging SMARCA2 activator hits; AID 686939; HEK293 GAL4-VP16 pG5luc reporter, luciferase luminescence; scaled: DMSO wells 0%, SAHA wells 100%; shares compounds with SMARCA2 act; activation, % at 9.1 µM; 3,500 compounds, 41% hits;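 active means activation above the solvent-only control well mean plus 3 SD, averaged across control plates, cut at about 5.2% in these data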
Large screens that a line does not name were inactive (follow-up assays come after a bar, where shown). Compounds with a hit are over-represented: about 3.2% of the library has one in this group of screens.

O=C(c1cccc(F)c1F)N(Cc1ccccn1)CC1CCCO1 (stereo not drawn)	none (no result: NR2E3 ag-1, NR2E3 ag-2, DAX1 inh-2, GASC-1 inh)
CCC(=O)Nc1ccc(S(=O)(=O)Nc2c(C)nc3nc[nH]n3c2=O)cc1	none
Cc1cccnc1NC(=O)CNC(=O)c1ccccc1	none
O=[N+]([O-])c1ccccc1N/N=C\c1ccccc1F	SMARCA2 act 9.1 | SMARCA2 act conf 8.9 | VP16 Luc act 14.3
O=C(Nc1ccccc1Br)C1CCN(C(=O)Cc2ccccc2)CC1	SMARCA2 act 9.0 | SMARCA2 act conf inactive | VP16 Luc act inactive
COc1ccc(Nc2nc3cc(-c4sccc4C)sc3c(=O)n2C)cc1OC	SMARCA2 act 9.3 (no result: NR2E3 ag-2, DAX1 inh-2, GASC-1 inh) | SMARCA2 act conf inactive | VP16 Luc act 8.4
CC1CCCCN1C(=S)Nc1ccc(S(=O)(=O)N2CCCCC2)cc1 (stereo not drawn)	none (no result: NR2E3 ag-2, GASC-1 inh)
Cn1c2ccccc2c2nnc(SCCN3CCOCC3)nc21	SMARCA2 act 10.5 (no result: NR2E3 ag-2) | SMARCA2 act conf inactive | VP16 Luc act inactive
COc1ccc(S(=O)(=O)NCc2cccnc2)cc1C(=O)N1CCCCC1	SMARCA2 act 9.8 | SMARCA2 act conf inactive | VP16 Luc act inactive
O=C(CCCN1CCC(O)(c2cccc(C(F)(F)F)c2)CC1)c1ccc(F)cc1	none
Cc1ccc(NC(=O)CNC(=O)c2ccc(Oc3ccccc3)cc2)nc1	none
COc1ccccc1-c1ccc2c(c1)[C@@H]1C[C@H]3[C@@H](CN1CC2)[C@H](C)ON3C	none (no result: NR2E3 ag-1, NR2E3 ag-2, DAX1 inh-2, GASC-1 inh)
Fc1ccc(/C=N/Nc2nccnc2Cl)cc1	SMARCA2 act 9.5, DAX1 inh-2 6.1 | SMARCA2 act conf 8.4 | VP16 Luc act 7.8
O=c1c2sc(-c3ccccc3)cc2nc2n1CCC2	DAX1 inh-1 4.3, SMARCA2 act 9.9 | SMARCA2 act conf inactive | VP16 Luc act inactive
CC1CN(S(=O)(=O)c2cccc(C(=O)NN3CCN(C)CC3)c2)CC(C)O1 (stereo not drawn)	SMARCA2 act 9.1 | SMARCA2 act conf inactive | VP16 Luc act inactive
CN(C)c1ccc(NC(=O)c2ccc([N+](=O)[O-])cc2Cl)cc1	SMARCA2 act 9.7 | SMARCA2 act conf 7.9 | VP16 Luc act 12
Oc1ccc(/C=N/Nc2nccnc2Cl)cc1	SMARCA2 act 13 | SMARCA2 act conf inactive | VP16 Luc act 7.5
CCCCCc1ccc(NC(=O)OCCN2C(=O)CCC23CCC(c2ccccc2)CC3)cc1 (stereo not drawn)	none (no result: NR2E3 ag-1, NR2E3 ag-2, DAX1 inh-2, GASC-1 inh)
Cc1ccc(NC(=O)c2ccc([N+](=O)[O-])cc2Cl)nc1	SMARCA2 act 9.1 (no result: GASC-1 inh) | SMARCA2 act conf inactive | VP16 Luc act 9.7
COC(=O)[C@]12C=CCN1[C@@H](c1ccc(Cl)cc1)c1c(c3ccccc3n1S(=O)(=O)c1ccc(C)cc1)C2	none (no result: NR2E3 ag-1, NR2E3 ag-2, DAX1 inh-2, GASC-1 inh)
Cc1cc(C(=O)c2cccs2)c(N)s1	SMARCA2 act 8.9 | SMARCA2 act conf inactive | VP16 Luc act inactive
CC(C)C(=O)Nc1ccc(NC(=O)c2ccc([N+](=O)[O-])cc2Cl)cc1	none
CCOC(=O)C1=C(C)N=c2s/c(=C/c3ccc(OCC(=O)O)cc3)c(=O)n2C1c1cc(OC)c(OC)c(OC)c1 (stereo not drawn)	SMARCA2 act 9.1 | SMARCA2 act conf inactive | VP16 Luc act inactive
Cc1ccc2nc(-c3ccc(NC(=O)CSc4nnc(Cc5cccs5)n4C)cc3)sc2c1	none (no result: NR2E3 ag-1, NR2E3 ag-2, DAX1 inh-2, GASC-1 inh)
CC(C)C(Cl)=NOC(=O)Nc1ccc(F)cc1	SMARCA2 act 43 (no result: NR2E3 ag-2, GASC-1 inh) | SMARCA2 act conf inactive | VP16 Luc act inactive
Cc1ccc(C)c(S(=O)(=O)N2CCN(c3nc(CN4CCOCC4)nc4sc(C)c(C)c34)CC2)c1	SMARCA2 act 9.1 | SMARCA2 act conf inactive | VP16 Luc act inactive
Cc1cc(C)c(C(=O)c2cccs2)c(C)c1	none (no result: NR2E3 ag-2, GASC-1 inh)
Cc1c(C)n(CCc2ccccc2)c2ncnc(NCCO)c12	SMARCA2 act 10 | SMARCA2 act conf 8.4 | VP16 Luc act 10
O=C(O)CCS(=O)(=O)c1nc(-c2cccs2)cc(C(F)(F)F)n1	SMARCA2 act 13.2 | SMARCA2 act conf inactive | VP16 Luc act inactive
Clc1ccc2nc(-c3cccc(Br)c3)c(Cc3ccsc3)n2c1	SMARCA2 act 8.9 (no result: NR2E3 ag-2, DAX1 inh-2, GASC-1 inh) | SMARCA2 act conf inactive | VP16 Luc act inactive

Screening data deposited in PubChem BioAssay by several laboratories.
